Measured values from ChEMBL document CHEMBL3244340, “Antineoplastic agents. 1. Synthesis and antineoplastic activities of chloroethyl- and methylnitrosourea analogues of thymidine” (J Med Chem, 1978).

What was measured:
L1210 = experiment: Cytotoxicity against mouse L1210 cells after 72 hrs by coulter counter analysis; assay type: functional; conditions: L1210, 72 h, read-out: ED50 (the source's name)
Procedure, shortened: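 Murine L1210 leukemia cells grown in suspension in Fischer's medium with 10% horse serum, 37 °C. Cells exposed to nitrosoureas for 72 h, then counted by Coulter counter, two independent samples in duplicate per concentration. ED50 (concentration inhibiting growth by 50%) estimated from dose-response curves pooled from at least three separate experiments.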

[1] = Alkylating activity of the compound relative to 1,3-bis-(2-chloroethyl)-1-nitrosourea; assay type: physicochemical
[2] = Carbamoylating activity of the compound at 5 umol by liquid scintillation spectrometry in presence of [14C]-lysine relative to 1,3-bis-(2-chloroethyl)-1-nitrosourea; assay type: physicochemical

SMILES | EC50 (L1210) [µM] | fold change (FC) [1] | fold change (FC) [2]
Cc1cn([C@H]2C[C@H](O)[C@@H](CNC(=O)N(CCCl)N=O)O2)c(=O)[nH]c1=O | 6.6 | 0.47 | 1.6
Cc1cn([C@H]2C[C@H](O)[C@@H](CN(N=O)C(=O)NCCCl)O2)c(=O)[nH]c1=O | 4.2 | 0.06 | 1.6
Cc1cn([C@H]2C[C@H](O)[C@@H](CNC(=O)N(C)N=O)O2)c(=O)[nH]c1=O | 95 | 0.05 | 1
Cc1cn([C@H]2C[C@H](NC(=O)N(CCCl)N=O)[C@@H](CO)O2)c(=O)[nH]c1=O | 1.5 | 2.1 | 0.9
Cc1cn([C@H]2C[C@H](NC(=O)N(C)N=O)[C@@H](CO)O2)c(=O)[nH]c1=O | 1 | 0.05 | 0.9
O=NN(CCCl)C(=O)NCCCl [CARMUSTINE] | 4 | – | –
